The text below walks through data of ChEMBL document CHEMBL4513216, “Probing the Open Global Health Chemical Diversity Library for Multistage-Active Starting Points for Next-Generation Antimalarials” (ACS Infect Dis, 2020).

SMILES strings stand for the structures.

The nature of this data set: Toxicity liver stage against HepG2, at 10uM. Set-up: test concentration 10 uM, cell line HepG2-A16-CD81EGFP. The following applies: human, HepG2-A16-CD81EGFP cells; read-out: INHIBITION
The data set is classed as cell-based. In a few lines:
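Uninfected HepG2-A16-CD81EGFP cells, 3 × 10^3 per well, 1536-well, plated on prespotted compound at 10 μM final, parasite-free screening media added to match infected plates; puromycin 10 μM positive, DMSO 0.5% negative; run in parallel with 48 h PbLuc assay at 37 °C, 5% CO2; viability by CellTiter-Glo luminescence, normalized to controls.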
`COCCN1C[C@H]2CN(C(=O)NCc3ccccc3)CCN2C1=O`: the cytotoxicity at 10 µM came out at 2.08%. For the compound `c1cn2c(n1)CO[C@@H](CNCc1ccc3c(c1)OCO3)C2`, the cytotoxicity at 10 µM was 2%. The same measure for `CC(=O)N1C[C@@H](F)[C@@H](OCc2nc3ccccc3o2)C1`: -1.34%; for `Cc1nn(C)cc1-c1nn2c(C(F)(F)F)nnc2s1`: 2.48%; for `CSCCC(Nc1nc(C)cc(C)n1)C(=O)NC1CC1` (configuration not stated): -15.3%. To `COCCNC(=O)NCCn1nc(C(F)(F)F)n(C)c1=O` belongs -2.06%. For the compound `Cc1cnc(CNC(=O)C[C@@H]2COC[C@H]3CN(C4CCC4)C[C@@H]23)cn1`, the cytotoxicity at 10 µM is -10.6%. To `O=C1NCCO[C@H]2CN(C(=O)CCc3ccccc3Cl)CC[C@@H]12` belongs 1.96%; to `O=c1ccc2c(n1Cc1ccncc1)CCN(C1CCOC1)CC2` (configuration not stated), -1.31%. The same measure for `COCC1CN(CC2CCOCC2)Cc2cn(CC3CCCC3)nc21` (configuration not stated): 5.19%; for `CNC(=O)[C@@]12CCC3(CCNCC3)[C@@H]1CN(S(C)(=O)=O)C2`: -2.86%.

As for `CO[C@@H]1CC[C@H]2[C@H]1OCCN2S(=O)(=O)C1CC1`, the cytotoxicity at 10 µM was 2.6%. On to `CN(C)[C@@H]1CCN(c2ncccn2)[C@H]1Cc1ccccc1`, for which the cytotoxicity at 10 µM was -9.29%.

`CC1CCN(C(=O)c2ccn(COc3ccccc3)n2)CC1`: the cytotoxicity at 10 µM was -0.107%.

As to `Cn1cc(Br)c(C(=O)NCCn2cc(Br)cn2)n1`, the cytotoxicity at 10 µM was -13.3%. For the compound `COC(=O)c1c(Cl)c(C)nc2onc(C)c12`, the cytotoxicity at 10 µM is -0.895%.

Turning to `COc1ccc(CNC(=O)c2nn(C)c3c2CS(=O)(=O)CC3)cc1OC`, the cytotoxicity at 10 µM turned out to be 8.09%. The same measure for `CC(=O)N1CCOC(c2c(C(=O)NCCN(C)C)sc3ccccc23)C1` (configuration not stated): -1.19%; for `CC(C)NC(=O)C1CCc2nnc(C(C)(C)C)n21` (configuration not stated): 2.74%; for `CC(C)(CO)N1CCN(S(=O)(=O)CCCF)CC1`: -4.3%.

As to `CC(C#N)CNC(=O)Nc1ccc(Br)cc1` (configuration not stated), the cytotoxicity at 10 µM was 1.44%. As for `O=C(NCCN1CCCCCC1=O)Nc1cccnc1-n1cccn1`, the cytotoxicity at 10 µM is -1.73%. To `CCC(NC(=O)c1ccc(COC)o1)c1nc(C(F)(F)F)cs1` (configuration not stated) belongs 2.91%. The same measure for `CCC(C)NC(=O)CS(=O)(=O)Cc1ccccc1Cl` (configuration not stated): 3.79%. As for `CN(C)C(=O)CCCn1ccc(NCc2ccc(C#N)cc2)n1`, the cytotoxicity at 10 µM amounted to 1.92%. In the case of `NC(=O)CN1CCc2c(Br)ccc(F)c2C1`, the cytotoxicity at 10 µM was 0.892%. To `CC(C)Oc1cccc(CN(C)C(=O)Nc2cccn(C)c2=O)c1` belongs -6.13%; to `COC(=O)CCN(CC1CCCO1)C(=O)CCc1ccc(OC)cc1` (configuration not stated), 7.39%; to `CN(C)c1ccc(C(=O)Nc2ccn(CC(N)=O)n2)cn1`, -5.75%. Turning to `O=C(CNC(=O)c1ccccc1I)NCc1ccccc1F`, the cytotoxicity at 10 µM was found to be 1.16%. To `Cc1cc(N2CCc3c(ncn3C)C2)nc(N)n1` belongs -7.93%; to `Cc1cnc(CN2CCN(C(C)c3nc(C)no3)CC2)cn1` (configuration not stated), 1.81%; to `COc1ccc(OCCN(C)C(=O)c2ccc(OC)cc2O)cc1`, -143%. With `CCOc1ccc(CC(=O)Nc2cnccc2SCCCO)cc1`, the cytotoxicity at 10 µM was 7.94%. To `Cc1cccc(-c2noc(CN3CCn4c(nnc4C4CC4)C3)n2)c1` belongs -9.03%. To `COc1ccc2c(c1)C(=O)N(C)C1(CCN(CC=C(C)C)CC1)N2` belongs 3.31%; to `N#Cc1cccnc1NCc1ccc(S(=O)(=O)NC2CC2)cc1`, 6.25%; to `Cc1n[nH]c(C)c1NC(=O)c1cccc(OCC(F)(F)F)n1`, -6.83%. The same measure for `NC(=O)CCN1C(=O)CC(Cc2ccc(F)cc2)C1=O` (configuration not stated): -4.89%; for `CC(CNC(=O)c1c[nH]nn1)Oc1cccc(Br)c1` (configuration not stated): -10.3%; for `N#CC(NC(=O)CCC(=O)NC1CCCC1)c1ccc(F)cc1F` (configuration not stated): 6.75%. In the case of `OCC(O)CSCc1ccc(F)cc1Cl` (configuration not stated), the cytotoxicity at 10 µM is -138%. As for `COc1ccc(S(=O)(=O)C(C)C(=O)NCCOc2cccc(C)c2)cc1` (configuration not stated), the cytotoxicity at 10 µM was -2.24%.

`CCc1nnsc1C(=O)N1CCN(CC(O)C(C)(C)C)CC1` (configuration not stated): the cytotoxicity at 10 µM turned out to be 0.542%. To `O=C(O)c1csc(S(=O)(=O)N2CCCc3cc(OC(F)F)ccc32)c1` belongs -9.69%; to `Cc1cnn(-c2ccc(C(=O)N3CCN(C)CC3C)cc2)c1` (configuration not stated), 5.16%. For `CCOc1ccc(C(F)(F)F)cc1NC(=O)NCc1noc(C)n1`, the cytotoxicity at 10 µM was -5.1%. To `CCCc1nc(CNC2(c3nccs3)CCCC2)cs1` belongs 2.63%; to `CN(Cc1nnc(-c2cccs2)o1)C(C(N)=O)c1cccc(F)c1` (configuration not stated), 13.7%. To `COC(C)(C)CC(C)NC(=O)Nc1ccccn1` (configuration not stated) belongs 8.19%; to `O=S(=O)(CC1CCCO1)Nc1cc(Cl)ccc1-n1cccn1` (configuration not stated), 3.55%.

With `CC(=O)N(C)c1nc(CN2CCOC(Cn3cccn3)C2)cs1` (configuration not stated), the cytotoxicity at 10 µM was -12.8%. To `CCc1nc2n(n1)CC(NCc1nc(C)ccc1O)CC2` (configuration not stated) belongs -9.96%; to `O=C1CCCCN1CCc1nc(C2(c3ccc(F)cc3)CCOC2)no1` (configuration not stated), 3.82%.

Regarding `CC(=O)NCCNC(=O)C(c1ccccc1C)N(C)C` (configuration not stated), the cytotoxicity at 10 µM worked out at 10.6%. Turning to `COc1ccc2cc(CN(C)CCN3CCCCC3=O)c(=O)[nH]c2c1`, the cytotoxicity at 10 µM was 0.363%. To `COc1ccc(C(=O)N2C[C@@H](O)[C@H](NCCc3ncccc3C)C2)cc1` belongs -3.71%; to `COCc1noc(Cn2ccc3ccccc3c2=O)n1`, 0.761%. Turning to `Cc1ccc(Oc2ncccc2CNC2CCOCC2)cn1`, the cytotoxicity at 10 µM is -3.73%. As to `CCN1CCN(C[C@@H]2CN(c3ncccc3C(F)(F)F)C[C@@H]2CO)CC1`, the cytotoxicity at 10 µM was -4.47%. With `O=C(CCCN1CCCCC1)N1CCN(C(=O)c2nc[nH]n2)CC1`, the cytotoxicity at 10 µM was 7.81%. `Cc1ccc2nc(C(=O)N3CCNC(=O)C3c3cccc(F)c3)cn2c1` (configuration not stated): the cytotoxicity at 10 µM is -5.66%.

Consider `O=C(NCc1ccc(F)cc1F)C(c1cccnc1)N1CCOCC1` (configuration not stated), for which the cytotoxicity at 10 µM was -4.89%. The same measure for `Cc1cccc(CN2CCCC(O)(CNCc3cccc(F)c3)C2=O)c1` (configuration not stated): -12.1%. Turning to `COCC1CCCCN1C(=O)c1cc(Cn2ccc3ccccc32)[nH]n1` (configuration not stated), the cytotoxicity at 10 µM was -3.54%. The same measure for `CCc1ncc(C(=O)N2CCN(C(=O)COc3ccccc3)CC2)cn1`: -12.8%.

Take `CCCn1cc(C(=O)NCCc2ccc3c(c2)OCO3)c(C)n1`: the cytotoxicity at 10 µM came out at 96.3%. For the compound `CCN1CCN(C(=O)c2cccc(CN3CCOCC3)c2)CC1`, the cytotoxicity at 10 µM stood at 7.12%. For the compound `N#Cc1c(C2CC2)cc(-c2ccc(O)cc2)nc1N`, the cytotoxicity at 10 µM is -4.72%. The same measure for `CCc1nc(C)c([C@H]2CN(C)C[C@@H]2C(=O)Nc2ccc(OC)cc2)[nH]1`: -6.66%; for `CC(C)c1nc(CN2CCOC(Cn3cncn3)C2)no1` (configuration not stated): 1.01%. Take `COc1ccc(NC(=O)NCc2ccnc(N(C)C)c2)cn1`: the cytotoxicity at 10 µM was -8.6%. To `COc1cc(CNC(=O)N(Cc2ccc(F)cc2F)C2CC2)ccn1` belongs -9.17%. To `CCCN(C)CCC(=O)N1CCCC1Cn1cccn1` (configuration not stated) belongs -16.9%; to `CC(NC(=O)N1CCN(c2nccs2)CC1)c1nncn1C` (configuration not stated), -13.1%. Regarding `Cc1cnn(CCNCc2ccccc2OCc2ccncc2)c1`, the cytotoxicity at 10 µM is -16.1%. To `Cc1cnn(CCNCc2ccccc2OCc2ccccn2)c1` belongs 3.03%; to `Cc1ccc(F)c(C(=O)N2CCC(Nc3ccc(C)nn3)CC2)c1`, -3.78%; to `CCc1nc(CN2CCOC(Cn3nc(C)nc3C)C2)no1` (configuration not stated), -5.38%.

`O=C(CN1CCCCC1)N1CCC(c2cc(=O)n3c(n2)CCCCC3)C1` (configuration not stated): the cytotoxicity at 10 µM was -32.5%. For `O=S(=O)(NC[C@]12COC[C@H]1CN(c1ncc(F)cn1)C2)C1CC1`, the cytotoxicity at 10 µM is -128%. To `Cc1cnc(N2CC[C@@H]3CN(Cc4ccncc4)CCO[C@@H]3C2)nc1` belongs 3.23%; to `c1cnc(N2CCO[C@H]3CN(Cc4cc[nH]n4)C[C@H]32)cn1`, 9.07%.

For `CNC(=O)C1CNCCN1C(=O)c1ccc(C(F)(F)F)nc1C` (configuration not stated), the cytotoxicity at 10 µM is -4.7%. To `O=C(c1nc2c(o1)CN(CC1CCC1)C2)N1CCCC1` belongs -131%. The same measure for `O=C(c1cnccn1)N1CCCC2(CCN(Cc3ccsc3)C2)C1` (configuration not stated): -2.27%.

In the case of `CN(C)C(=O)N[C@@H]1CN(Cc2ccc3c(c2)OCO3)[C@@H]2CCCO[C@@H]21`, the cytotoxicity at 10 µM was -6.93%. `Cc1nc(CN2CCOCC23CCN(c2ccc(C#N)cc2)CC3)cs1`: the cytotoxicity at 10 µM is -13.8%. To `CN1CCOCC12CCN(c1ccc(C#N)cc1)CC2` belongs -4.23%; to `COCCN1CCc2ccc(=O)n(Cc3csc(C)n3)c2CC1`, 4.68%. With `Cc1csc(CCNCc2cnc3c(c2)c(C)nn3C)n1`, the cytotoxicity at 10 µM is 5.76%. With `CC(C)N(C)Cc1cn2c(n1)CN(Cc1ccsc1)CC2`, the cytotoxicity at 10 µM is -16.1%. On to `COCCN1C[C@@H]2CCCO[C@@H]2[C@H](N(C)Cc2ccco2)C1`, for which the cytotoxicity at 10 µM was -0.388%. The same measure for `COC(=O)N1C[C@@H]2CC[C@H]1CN(Cc1cscn1)C2`: -9.25%. With `CNc1nc2cn(CCc3ccc(Cl)cc3)c(=O)c-2c[nH]1`, the cytotoxicity at 10 µM was found to be 5.2%. Turning to `Cc1nnsc1CN1C[C@@H]2CC[C@H]1CN(Cc1ccccn1)C2`, the cytotoxicity at 10 µM was -3.56%.

With `COc1ccc(OC)c(C2c3c(n[nH]c3C)N=C3COC(=O)C32)c1` (configuration not stated), the cytotoxicity at 10 µM was -11.3%.
